From ChEMBL document CHEMBL3525900, “Pharmacokinetics, distribution, and metabolism of [14C]sunitinib in rats, monkeys, and humans” (Drug Metab Dispos, 2012)

Tests used:
Thymus [1] = assay: Drug concentration in male albino rat thymus assessed as radioactivity per gram of tissue at 20 mg/kg administered as single dose via gastric gavage measured after 6 hrs by autoradiographic analysis; assay type: ADME, organism-based; set-up: dose 20 mg/kg, dosed compound name [14C]Sunitinib; conditions: in vivo, po
Spleen = assay: Drug concentration in female albino rat spleen assessed as radioactivity per gram of tissue at 20 mg/kg administered as single dose via gastric gavage measured after 24 hrs by autoradiographic analysis; assay type: ADME, organism-based; set-up: dose 20 mg/kg, dosed compound name [14C]Sunitinib; conditions: in vivo, po
[2] = Drug recovery in feces of female Sprague-Dawley rat at 5 mg/kg, iv administered as single dose during 0 to 72 hrs by liquid scintillation counting; assay type: ADME, organism-based; set-up: dose 5 mg/kg, dosed compound name [14C]Sunitinib, route intravenous; conditions: in vivo
[3] = Drug recovery in urine of female Sprague-Dawley rat at 5 mg/kg, iv administered as single dose during 0 to 72 hrs by liquid scintillation counting; assay type: ADME, organism-based; set-up: dose 5 mg/kg, dosed compound name [14C]Sunitinib, route intravenous; conditions: in vivo
Stomach = assay: Drug concentration in male albino rat stomach assessed as radioactivity per gram of tissue at 20 mg/kg administered as single dose via gastric gavage measured after 6 hrs by autoradiographic analysis; assay type: ADME, organism-based; set-up: dose 20 mg/kg, dosed compound name [14C]Sunitinib; conditions: in vivo, po
Rattus norvegicus [4] = assay: AUC (0 to infinity) as total radioactivity in female Sprague-Dawley rat plasma at 5 mg/kg, iv administered as single dose by LC/MS/MS analysis; assay type: ADME, organism-based; set-up: dose 5 mg/kg, dosed compound name [14C]Sunitinib, route intravenous, time infinity; conditions: in vivo
Method in brief: (§1)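 Single dose of [14C]sunitinib L-malate as free base, 50 µCi/kg. IV dose was 5 mg/kg by tail vein in 5 females. Oral dose was 15 mg/kg by gavage in 3 females and 3 males. Total radioactivity was by scintillation counting. […] Cmax was read from raw data, t½ by log-linear regression, AUC by linear trapezoidal rule.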

Zone of skin = assay: Drug concentration in male albino rat abdomen skin assessed as radioactivity per gram of tissue at 20 mg/kg administered as single dose via gastric gavage measured after 6 hrs by autoradiographic analysis; assay type: ADME, organism-based; set-up: dose 20 mg/kg, dosed compound name [14C]Sunitinib; conditions: in vivo, po
[5] = Drug concentration in male albino rat eye assessed as radioactivity per gram of tissue at 20 mg/kg administered as single dose via gastric gavage measured after 24 hrs by autoradiographic analysis; assay type: ADME, organism-based; set-up: dose 20 mg/kg, dosed compound name [14C]Sunitinib; conditions: in vivo, po
Cynomolgus monkey [6] = assay: AUC (0 to infinity) as total radioactivity in male cynomolgus monkey plasma at 6 mg/kg, po administered as single dose by LC/MS/MS analysis; assay type: ADME, organism-based, Macaca fascicularis; set-up: time infinity, dose 6 mg/kg, dosed compound name [14C]Sunitinib, route oral; conditions: in vivo
Method in brief: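 Cynomolgus monkeys of both sexes received one oral gavage of [14C]sunitinib L-malate at 6 mg/kg (37 µCi/kg). Femoral-vein blood was taken into heparin from 0.5 to 336 h. Plasma was kept cold and protected from light, then stored at -80 °C. Total radioactivity was by scintillation counting and sunitinib by methanol-extraction LC-MS-MS. Cmax was from raw data, t½ from the log-linear terminal slope, AUC(0-∞) by linear trapezoidal rule.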

Cynomolgus monkey [7] = assay: Tmax as total radioactivity in male cynomolgus monkey plasma at 6 mg/kg, po administered as single dose by LC/MS/MS analysis; assay type: ADME, organism-based, Macaca fascicularis; set-up: dose 6 mg/kg, dosed compound name [14C]Sunitinib, route oral; conditions: in vivo
Harderian gland = assay: Drug concentration in female albino rat harderian gland assessed as radioactivity per gram of tissue at 20 mg/kg administered as single dose via gastric gavage measured after 3 hrs by autoradiographic analysis; assay type: ADME, organism-based; set-up: dose 20 mg/kg, dosed compound name [14C]Sunitinib; conditions: in vivo, po
Method in brief: (§2)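 Sprague Dawley albino rats, ca 7-8 weeks old, dosed once by gastric gavage with [14C]sunitinib L-malate (15 mg freebase/kg, 100 µCi/kg). One male and one female killed by CO2 at 3, 6, 24, 72 and 168 h. Carcasses frozen in solid CO2/hexane, embedded and cut into 30 µm sagittal sections, then freeze-dried. Radioactivity quantified by whole-body autoradiography against standards by regression, background subtracted.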

[8] = Drug concentration in female albino rat lymph node assessed as radioactivity per gram of tissue at 20 mg/kg administered as single dose via gastric gavage measured after 6 hrs by autoradiographic analysis; assay type: ADME, organism-based; set-up: dose 20 mg/kg, dosed compound name [14C]Sunitinib; conditions: in vivo, po; method in brief: as §2
[9] = Drug concentration in male Lister Hooded pigmented rat pituitary gland assessed as radioactivity per gram of tissue at 20 mg/kg administered as single dose via gastric gavage measured after 168 hrs by autoradiographic analysis; assay type: ADME, organism-based; set-up: dose 20 mg/kg, dosed compound name [14C]Sunitinib; conditions: in vivo, po
Rattus norvegicus [10] = assay: Total drug recovery in female Sprague-Dawley rat at 5 mg/kg, iv administered as single dose during 0 to 72 hrs by liquid scintillation counting; assay type: ADME, organism-based; set-up: dose 5 mg/kg, dosed compound name [14C]Sunitinib, route intravenous; conditions: in vivo
Thymus [11] = assay: Drug concentration in male albino rat thymus assessed as radioactivity per gram of tissue at 20 mg/kg administered as single dose via gastric gavage measured after 3 hrs by autoradiographic analysis; assay type: ADME, organism-based; set-up: dose 20 mg/kg, dosed compound name [14C]Sunitinib; conditions: in vivo, po
Large intestine = assay: Drug concentration in female albino rat large intestine assessed as radioactivity per gram of tissue at 20 mg/kg administered as single dose via gastric gavage measured after 6 hrs by autoradiographic analysis; assay type: ADME, organism-based; set-up: dose 20 mg/kg, dosed compound name [14C]Sunitinib; conditions: in vivo, po; method in brief: as §2
[12] = Drug concentration in female albino rat bone marrow assessed as radioactivity per gram of tissue at 20 mg/kg administered as single dose via gastric gavage measured after 3 hrs by autoradiographic analysis; assay type: ADME, organism-based; set-up: dose 20 mg/kg, dosed compound name [14C]Sunitinib; conditions: in vivo, po
Method in brief: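 Sprague Dawley (albino) and Lister Hooded (pigmented) rats, ca 7-8 weeks old, 179-310 g, acclimated 7 days. Single gavage dose of [14C]sunitinib L-malate (15 mg freebase/kg, 100 µCi/kg). One male and one female killed by CO2 per time point: albino at 3, 6, 24, 72, 168 h; pigmented at 24, 72, 168, 336 h. Carcasses frozen in solid CO2/hexane, 30 µm sagittal sections freeze-dried. Tissue radioactivity read by quantitative whole-body autoradiography against regression of standards, mean background subtracted.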

[13] = Drug concentration in female albino rat uterus assessed as radioactivity per gram of tissue at 20 mg/kg administered as single dose via gastric gavage measured after 72 hrs by autoradiographic analysis; assay type: ADME, organism-based; set-up: dose 20 mg/kg, dosed compound name [14C]Sunitinib; conditions: in vivo, po
[14] = Drug concentration in female Lister Hooded pigmented rat lachrymal gland assessed as radioactivity per gram of tissue at 20 mg/kg administered as single dose via gastric gavage measured after 24 hrs by autoradiographic analysis; assay type: ADME, organism-based; set-up: dose 20 mg/kg, dosed compound name [14C]Sunitinib; conditions: in vivo, po
Method in brief: (§3)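 Lister Hooded (pigmented) rats, ca 7-8 weeks old, acclimated 7 days, given [14C]sunitinib L-malate by gastric gavage at 20 mg/kg (15 mg freebase/kg, 100 µCi/kg). One male and one female killed by CO2 at 24, 72, 168 and 336 h. Carcasses frozen in solid CO2/hexane and embedded in frozen cellulose. 30 µm sagittal cryosections were freeze-dried. Tissue radioactivity measured by quantitative whole-body autoradiography against calibration standards, with background subtracted.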

[15] = Drug concentration in female albino rat thyroid gland assessed as radioactivity per gram of tissue at 20 mg/kg administered as single dose via gastric gavage measured after 6 hrs by autoradiographic analysis; assay type: ADME, organism-based; set-up: dose 20 mg/kg, dosed compound name [14C]Sunitinib; conditions: in vivo, po
Rattus norvegicus [16] = assay: Cmax as total radioactivity in female Sprague-Dawley rat plasma at 15 mg/kg, po administered as single dose by LC/MS/MS analysis; assay type: ADME, organism-based; set-up: dose 15 mg/kg, dosed compound name [14C]Sunitinib, route oral; conditions: in vivo; method in brief: as §1
Blood = assay: Drug concentration in female Lister Hooded pigmented rat blood assessed as radioactivity per gram of tissue at 20 mg/kg administered as single dose via gastric gavage measured after 24 hrs by autoradiographic analysis; assay type: ADME, organism-based; set-up: dose 20 mg/kg, dosed compound name [14C]Sunitinib; conditions: in vivo, po; method in brief: as §3
[17] = Drug concentration in female Lister Hooded pigmented rat salivary gland assessed as radioactivity per gram of tissue at 20 mg/kg administered as single dose via gastric gavage measured after 24 hrs by autoradiographic analysis; assay type: ADME, organism-based; set-up: dose 20 mg/kg, dosed compound name [14C]Sunitinib; conditions: in vivo, po; method in brief: as §3
Kidney = assay: Drug concentration in female albino rat kidney assessed as radioactivity per gram of tissue at 20 mg/kg administered as single dose via gastric gavage measured after 168 hrs by autoradiographic analysis; assay type: ADME, organism-based; set-up: dose 20 mg/kg, dosed compound name [14C]Sunitinib; conditions: in vivo, po; method in brief: as §2

With `CCN(CC)CCNC(=O)c1c(C)[nH]c(/[14CH]=C2\C(=O)Nc3ccc(F)cc32)c1C.O=C(O)C[C@H](O)C(=O)O` the Radiolabel recovery (Thymus [1]) was 6.43 ugequiv, the Radiolabel recovery (Spleen) was 4.42 ugequiv and the Radiolabel recovery [2] was 77.2%. For the same compound, the Radiolabel recovery [3] was 9.1%, the Radiolabel recovery (Stomach) was 9.3 ugequiv and the AUC (Rattus norvegicus [4]) was 17427 ng.Eq.hr/ml. It also gave a Radiolabel recovery (Zone of skin) of 3.45 ugequiv, a Radiolabel recovery [5] of 0.08 ugequiv and an AUC (Cynomolgus monkey [6]) of 9095 ng.Eq.hr/ml. It also gave a Tmax (Cynomolgus monkey [7]) of 8 h, a Radiolabel recovery (Harderian gland) of 17.26 ugequiv and a Radiolabel recovery [8] of 14.48 ugequiv. It also gave a Radiolabel recovery [9] of 81.06 ugequiv, a Radiolabel recovery (Rattus norvegicus [10]) of 87.4% and a Radiolabel recovery (Thymus [11]) of 6.89 ugequiv. For the same compound, the Radiolabel recovery (Large intestine) was 7.43 ugequiv, the Radiolabel recovery [12] was 10.64 ugequiv and the Radiolabel recovery [13] was 0.12 ugequiv. It also gave a Radiolabel recovery [14] of 2.05 ugequiv, a Radiolabel recovery [15] of 11.23 ugequiv and a Cmax (Rattus norvegicus [16]) of 2926 ngequiv/ml. For the same compound, the Radiolabel recovery (Blood) was 0.14 ugequiv, the Radiolabel recovery [17] was 1.66 ugequiv and the Radiolabel recovery (Kidney) was 0.09 ugequiv.
